# Experimental data published in ChEMBL document CHEMBL1159071, “Discovery of 4-(5-methyloxazolo[4,5-b]pyridin-2-yl)-1,4-diazabicyclo[3.2.2]nonane (CP-810,123), a novel alpha 7 nicotinic acetylcholine receptor agonist for the treatment of cognitive disorders in schizophrenia: synthesis, SAR development, and in vivo efficacy in cognition models” (J Med Chem, 2010).
# Columns and labels:
# [1] = target: Neuronal acetylcholine receptor subunit alpha-7 (Rattus norvegicus) (UniProt Q05941); experiment: Agonist activity at rat alpha7 nicotinic acetylcholine receptor expressed in Xenopus oocytes assessed as stimulation of channel currents at 32 uM at holding potential of -60/-90 mV by electrophysiology method relative to 50 uM nicotine; assay type: functional, cell-based; details: Oocyte
# Neuronal acetylcholine receptor subunit alpha-7 (Rattus norvegicus), sequence (Q05941 whole entry): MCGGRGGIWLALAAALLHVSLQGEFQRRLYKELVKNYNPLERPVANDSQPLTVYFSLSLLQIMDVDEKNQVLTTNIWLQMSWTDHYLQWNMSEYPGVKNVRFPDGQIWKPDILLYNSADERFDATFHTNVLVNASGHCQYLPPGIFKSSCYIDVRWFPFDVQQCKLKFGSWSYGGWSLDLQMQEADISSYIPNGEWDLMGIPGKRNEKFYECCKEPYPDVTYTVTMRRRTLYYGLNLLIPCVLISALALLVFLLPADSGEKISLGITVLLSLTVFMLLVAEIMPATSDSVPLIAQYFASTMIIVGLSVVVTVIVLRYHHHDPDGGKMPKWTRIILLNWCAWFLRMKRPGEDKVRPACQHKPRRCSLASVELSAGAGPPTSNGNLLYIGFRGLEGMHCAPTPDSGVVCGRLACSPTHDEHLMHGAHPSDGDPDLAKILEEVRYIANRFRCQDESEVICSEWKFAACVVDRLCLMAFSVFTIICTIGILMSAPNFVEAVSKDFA
# Method in brief: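 Xenopus oocytes defolliculated with collagenase (1.3 mg/mL, 3 h), injected with 10-50 ng rat α7 cRNA, kept in Barth's saline up to 2 weeks. Voltage clamp at -60 or -90 mV; current evoked by compound at 32 μM given as % of the 50 μM nicotine response (set to 100%).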
# [2] = target: T1, 5-hydroxytryptamine receptor 3A (Mus musculus, UniProt P23979); experiment: Displacement of [3H]LY278584 from mouse 5HT3 receptor expressed in HEK293 cells; assay type: cell-based
# T1 sequence (P23979 whole entry): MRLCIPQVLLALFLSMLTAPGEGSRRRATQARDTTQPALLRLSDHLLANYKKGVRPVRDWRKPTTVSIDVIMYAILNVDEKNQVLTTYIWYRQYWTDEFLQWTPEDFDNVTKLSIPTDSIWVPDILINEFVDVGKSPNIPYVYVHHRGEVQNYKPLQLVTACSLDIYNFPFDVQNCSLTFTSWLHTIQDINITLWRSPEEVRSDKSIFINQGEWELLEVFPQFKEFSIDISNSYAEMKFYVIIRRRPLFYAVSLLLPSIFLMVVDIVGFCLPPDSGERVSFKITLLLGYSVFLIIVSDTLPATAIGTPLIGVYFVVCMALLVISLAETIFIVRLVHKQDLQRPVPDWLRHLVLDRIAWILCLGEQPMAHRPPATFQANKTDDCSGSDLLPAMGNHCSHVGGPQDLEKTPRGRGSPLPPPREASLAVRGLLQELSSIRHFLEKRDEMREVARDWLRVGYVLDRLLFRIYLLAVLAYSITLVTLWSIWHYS
# Method in brief: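 Mouse 5-HT3A in HEK293 cell homogenate, 20 mM Tris-HCl pH 7.4 with 154 mM NaCl. [3H]LY278584 1 nM final; nonspecific binding with 10 μM ICS205-930; 60 min at 37 °C, then filtration onto PEI-soaked GF/B. Ki by Cheng-Prusoff; mean of three six-point curves in triplicate in one assay; tropisetron standard.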
# [3] = target: Neuronal acetylcholine receptor subunit alpha-7 (Rattus norvegicus, UniProt Q05941); experiment: Displacement of [125I]BTX from rat alpha7 nicotinic acetylcholine receptor expressed in GH4C1 cells; assay type: cell-based, GH4-C1
# Neuronal acetylcholine receptor subunit alpha-7, sequence (Q05941 whole entry): as the sequence (Q05941 whole entry) above
# Method in brief: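 GH4C1 membranes (20 mM HEPES, 118 mM NaCl, 4.5 mM KCl, 2.5 mM CaCl2, 1.2 mM MgSO4, pH 7.5) incubated 2 h at 37 °C with [125I]α-bungarotoxin 0.4 nM final. Nonspecific binding with 1 μM methyllycaconitine; filtration onto PEI-treated GF/B filters. Ki = IC50/(1+[L]/KD); six-point curves in triplicate; geometric mean with 95% CI.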
# [4] = Agonist activity at human alpha7 nAChR/mouse 5HT3 chimeric receptor expressed in SH-EP1 cells assessed as increase in intracellular calcium level; assay type: functional, cell-based
# Method in brief: (§1)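 α7-5HT3 chimera stably in SH-EP1 cells grown to confluence; loaded with Calcium Green 1 AM (2 μM final) 60 min at 37 °C. Compound added directly; calcium rise read by FLIPR (excitation 488 nm, emission >525 nm).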
# [5] = Agonist activity at human alpha7 nAChR/mouse 5HT3 chimeric receptor expressed in SH-EP1 cells assessed as increase in intracellular calcium level relative to 100 uM nicotine; assay type: functional; method in brief: as §1
# [6] = target: T2, 5-hydroxytryptamine receptor 3A (Homo sapiens, UniProt P46098); experiment: […] at human 5HT3 receptor expressed in human skin epithelial cells assessed as stimulation of calcium flux by FLIPR assay; assay type: functional, cell-based, Epithelial cell
# T2 sequence (P46098 whole entry): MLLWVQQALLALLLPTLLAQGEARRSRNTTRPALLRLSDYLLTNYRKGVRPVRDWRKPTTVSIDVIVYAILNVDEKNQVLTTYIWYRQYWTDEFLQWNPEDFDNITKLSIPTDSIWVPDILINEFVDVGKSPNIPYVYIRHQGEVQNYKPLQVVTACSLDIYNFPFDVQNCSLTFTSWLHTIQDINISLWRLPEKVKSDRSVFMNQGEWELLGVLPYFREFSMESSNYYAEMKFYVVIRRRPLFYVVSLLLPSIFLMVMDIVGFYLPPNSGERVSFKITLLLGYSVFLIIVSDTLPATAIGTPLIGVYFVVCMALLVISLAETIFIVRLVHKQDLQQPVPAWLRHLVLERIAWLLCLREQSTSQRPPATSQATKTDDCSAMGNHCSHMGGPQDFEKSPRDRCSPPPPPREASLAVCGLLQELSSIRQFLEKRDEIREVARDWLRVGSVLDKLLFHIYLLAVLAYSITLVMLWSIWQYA
# Method in brief: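 Human 5-HT3A stably in human skin epithelial cells, plated 15 000 cells/well 2 days ahead; loaded 1 h at 37 °C with Fluo-4 (8 μM final), washed into HBSS with 20 mM Tris-HEPES, 1 μM atropine, 4 mM Ca2+, pH 7.4. Compound added 2 min, then 5-HT challenge (250 nM final) 2 min; FLIPR calcium read.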
# CHO = experiment: Toxicity in CHO cells assessed as induction of DNA fragments by in vitro micronucleus assay; assay type: cell-based, Cricetulus griseus; details: chinese hamster
# [7] = target: Voltage-gated inwardly rectifying potassium channel KCNH2 (Homo sapiens, UniProt Q12809)
# Voltage-gated inwardly rectifying potassium channel KCNH2, sequence (Q12809 whole entry): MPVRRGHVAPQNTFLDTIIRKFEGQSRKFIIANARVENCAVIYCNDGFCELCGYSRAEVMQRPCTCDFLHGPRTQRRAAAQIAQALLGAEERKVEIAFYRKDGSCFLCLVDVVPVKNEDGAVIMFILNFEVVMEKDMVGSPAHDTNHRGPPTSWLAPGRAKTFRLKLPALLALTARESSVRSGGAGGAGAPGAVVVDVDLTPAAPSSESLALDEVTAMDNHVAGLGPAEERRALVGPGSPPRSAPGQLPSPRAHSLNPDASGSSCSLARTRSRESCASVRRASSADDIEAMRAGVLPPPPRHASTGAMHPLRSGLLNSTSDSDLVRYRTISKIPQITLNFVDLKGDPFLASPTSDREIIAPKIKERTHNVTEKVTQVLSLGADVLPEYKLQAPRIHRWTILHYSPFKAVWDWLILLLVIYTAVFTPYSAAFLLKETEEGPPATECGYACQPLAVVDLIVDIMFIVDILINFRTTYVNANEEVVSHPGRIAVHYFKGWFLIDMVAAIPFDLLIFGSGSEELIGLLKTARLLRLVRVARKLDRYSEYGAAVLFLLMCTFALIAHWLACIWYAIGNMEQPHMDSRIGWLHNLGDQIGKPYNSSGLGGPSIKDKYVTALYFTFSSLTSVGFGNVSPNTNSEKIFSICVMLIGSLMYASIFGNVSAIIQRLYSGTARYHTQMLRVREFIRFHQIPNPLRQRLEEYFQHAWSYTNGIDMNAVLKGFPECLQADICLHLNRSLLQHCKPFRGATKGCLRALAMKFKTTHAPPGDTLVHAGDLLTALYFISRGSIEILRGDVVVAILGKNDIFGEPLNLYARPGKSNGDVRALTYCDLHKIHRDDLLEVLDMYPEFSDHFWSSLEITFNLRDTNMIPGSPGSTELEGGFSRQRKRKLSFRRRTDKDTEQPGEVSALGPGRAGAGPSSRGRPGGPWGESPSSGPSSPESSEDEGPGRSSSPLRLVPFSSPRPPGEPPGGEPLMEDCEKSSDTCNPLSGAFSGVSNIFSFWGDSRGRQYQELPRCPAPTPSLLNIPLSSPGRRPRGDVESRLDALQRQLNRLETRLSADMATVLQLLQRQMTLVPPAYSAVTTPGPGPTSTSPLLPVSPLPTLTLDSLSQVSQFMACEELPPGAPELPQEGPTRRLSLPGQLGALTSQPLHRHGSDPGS
compound,measurement,setting,value
c1cnc2nc(N3CCN4CCC3CC4)oc2c1,Activity,[1],220%
same,Ki,[2],579 nM
same,Ki,[3],30.3 nM
c1cc2oc(N3CCN4CCC3CC4)nc2cn1,Activity,[1],156%
same,Ki,[2],2120 nM
same,Ki,[3],312 nM
Clc1ccc2oc(N3CCN4CCC3CC4)nc2c1,Activity,[1],122%
same,Ki,[2],1.2 nM
same,Ki,[3],1.92 nM
c1cncc(-c2cnc3nc(N4CCN5CCC4CC5)oc3c2)c1,Ki,[2],> 5350 nM
same,Ki,[3],119 nM
same,EC50,[4],430 nM
same,Efficacy,[5],70%
c1cc2oc(N3CCN4CCC3CC4)nc2nc1N1CCCC1,Ki,[2],6340 nM
same,Ki,[3],1.91 nM
same,EC50,[4],470 nM
same,Efficacy,[5],67%
Brc1ccc2oc(N3CCN4CCC3CC4)nc2c1,Activity,[1],78%
same,Ki,[2],< 17 nM
same,Ki,[3],2.15 nM
Fc1ccc2oc(N3CCN4CCC3CC4)nc2c1,Activity,[1],315%
same,Ki,[2],3.9 nM
same,Ki,[3],20.7 nM
c1cnc2oc(N3CCN4CCC3CC4)nc2c1,Activity,[1],182%
same,Ki,[2],92 nM
same,Ki,[3],40.6 nM
COc1ccc2oc(N3CCN4CCC3CC4)nc2n1,Ki,[2],141 nM
same,Ki,[3],24.9 nM
same,EC50,[4],1000 nM
same,Efficacy,[5],56%
Cc1ccc2nc(N3CCN4CCC3CC4)oc2c1,Activity,[1],197%
same,Ki,[2],< 17 nM
same,Ki,[3],17.9 nM
c1cc2oc(N3CCN4CCC3CC4)nc2nc1C1CCCC1,Ki,[2],> 5290 nM
same,Ki,[3],5.3 nM
same,EC50,[4],525 nM
same,Efficacy,[5],54%
c1ccc(-c2cnc3nc(N4CCN5CCC4CC5)oc3c2)cc1,Ki,[2],2120 nM
same,Ki,[3],7.04 nM
same,EC50,[4],320 nM
same,Efficacy,[5],71%
Clc1cnc2nc(N3CCN4CCC3CC4)oc2c1,Ki,[2],1370 nM
same,Ki,[3],1 nM
same,EC50,[4],160 nM
same,IC50,[6],484 nM
same,Efficacy,[5],83%
CCc1cnc2nc(N3CCN4CCC3CC4)oc2c1,Ki,[2],> 5260 nM
same,Ki,[3],22.5 nM
same,EC50,[4],300 nM
same,Efficacy,[5],53%
c1ccc2oc(N3CCN4CCC3CC4)nc2c1,Activity,[1],183%
same,Ki,[2],13 nM
same,Ki,[3],22.5 nM
c1cc2nc(N3CCN4CCC3CC4)oc2cn1,Activity,[1],186%
same,Ki,[2],162 nM
same,Ki,[3],309 nM
Clc1cnc2oc(N3CCN4CCC3CC4)nc2c1,Ki,[3],2.59 nM
same,EC50,[4],227 nM
same,Efficacy,[5],62%
CCc1ccc2oc(N3CCN4CCC3CC4)nc2n1,Activity,CHO,Non-toxic
same,Ki,[2],> 5260 nM
same,Ki,[3],18.7 nM
same,EC50,[4],100 nM
same,IC50,[6],3310 nM
same,Efficacy,[5],34%
CC(C)c1ccc2oc(N3CCN4CCC3CC4)nc2n1,Ki,[2],> 5290 nM
same,Ki,[3],9.05 nM
same,EC50,[4],580 nM
same,Efficacy,[5],68%
CCC(C)c1cnc2nc(N3CCN4CCC3CC4)oc2c1 (stereo unspecified),Ki,[3],> 1000 nM
Fc1ccccc1-c1ccc2oc(N3CCN4CCC3CC4)nc2n1,Activity,CHO,Non-toxic
same,Ki,[2],> 3770 nM
same,Ki,[3],3.45 nM
same,EC50,[4],160 nM
same,IC50,[7],2800 nM
same,IC50,[6],> 7310 nM
same,Efficacy,[5],73%
c1ccc(Oc2ccc3oc(N4CCN5CCC4CC5)nc3n2)cc1,Ki,[2],6830 nM
same,Ki,[3],17.3 nM
same,EC50,[4],380 nM
same,Efficacy,[5],63%
Brc1cnc2nc(N3CCN4CCC3CC4)oc2c1,Activity,CHO,Toxic
same,Ki,[2],926 nM
same,Ki,[3],2.08 nM
same,EC50,[4],240 nM
same,IC50,[7],2300 nM
same,IC50,[6],779 nM
same,Efficacy,[5],64%
c1ncc(-c2cnc3nc(N4CCN5CCC4CC5)oc3c2)cn1,Ki,[2],> 7140 nM
same,Ki,[3],60 nM
O=C(Oc1ccccc1)N1CCN2CCC1CC2,Ki,[2],3990 nM
Cc1cnc2nc(N3CCN4CCC3CC4)oc2c1,Ki,[2],3390 nM
same,Ki,[3],6.66 nM
same,EC50,[4],1020 nM
same,Efficacy,[5],55%
c1ccc(Oc2cnc3nc(N4CCN5CCC4CC5)oc3c2)cc1,Ki,[2],1960 nM
same,Ki,[3],4.16 nM
same,EC50,[4],620 nM
same,Efficacy,[5],75%
Cc1nc2nc(N3CCN4CCC3CC4)oc2cc1F,Ki,[2],547 nM
same,Ki,[3],15.3 nM
same,EC50,[4],2100 nM
same,Efficacy,[5],36%
c1cc(-c2cnc3nc(N4CCN5CCC4CC5)oc3c2)n[nH]1,Ki,[2],> 5260 nM
same,Ki,[3],23 nM
same,EC50,[4],390 nM
same,Efficacy,[5],68%
Cc1ccc2nc(N3CCN4CCC3CC4)oc2n1,Ki,[2],126 nM
same,Ki,[3],88.6 nM
same,EC50,[4],1200 nM
same,Efficacy,[5],59%
Cc1ccc2oc(N3CCN4CCC3CC4)nc2c1,Activity,[1],287%
same,Ki,[2],3.4 nM
same,Ki,[3],33.6 nM
c1cc2oc(N3CCN4CCC3CC4)nc2nc1N1CCCCC1,Ki,[2],1140 nM
same,Ki,[3],67.1 nM
same,EC50,[4],1900 nM
same,Efficacy,[5],30%
N#Cc1cnc2nc(N3CCN4CCC3CC4)oc2c1,Ki,[2],> 5290 nM
same,Ki,[3],6.2 nM
same,EC50,[4],510 nM
same,Efficacy,[5],58%
c1ccc(-c2cnc3oc(N4CCN5CCC4CC5)nc3c2)cc1,Ki,[2],3670 nM
same,Ki,[3],2.31 nM
same,EC50,[4],264 nM
same,Efficacy,[5],69%
